# Measured values pooled from the literature.
# SIRT3: NAD-dependent protein deacetylase sirtuin-3, mitochondrial (SIRT3, Homo sapiens, UniProt Q9NTG7)
SMILES,target,assay,setting,inhibition
CCCCCC1CC(=O)c2cc(F)cc(F)c2O1 (centres unmarked),SIRT3,"enzyme activity, inhibitor, fluorescence",200 µM,9.6%
O=C(NC1CCC1)[C@H](Cc1c[nH]c2ccccc12)NC(=O)[C@H](CCCCNC(=S)NCc1cc(O)no1)NS(=O)(=O)c1cccc(F)c1,SIRT3,"enzyme activity, inhibitor",30 µM,6%
CCCCCCCCCCCCNC(=S)NCCCC[C@H](NC(=O)OCc1ccccc1)C(=O)N[C@@H](Cc1c[nH]c2ccccc12)C(=O)N[C@@H](CCCCNC(=N)N)C(N)=O,SIRT3,"enzyme activity, inhibitor",10 µM,20%
C=CN1CCCn2c1nc1c2c(=O)n(C)c(=O)n1C,"Adenosine receptor A2a (Adora2a, Rattus norvegicus, UniProt P30543)","ligand displacement, radioligand","25 µM, cell membranes",47%
CN(C)C1CCN(CC#Cc2nn(C3CCCC3)c3nc(NCc4ccccc4)ncc23)C1 (centres unmarked),"Ephrin type-A receptor 3 (EPHA3, Homo sapiens, UniProt P29320)","enzyme activity, inhibitor, FRET",0.1 µM,-6%
Oc1cccc(Nc2nc(-c3ccc(F)cc3F)cs2)c1,"Type-2 angiotensin II receptor (AGTR2, Homo sapiens, UniProt P50052)",cell-free assay,10 µM,-5.6%
Cc1ccc(C(=O)Nc2ccc(S(=O)(=O)O)c3cc(S(=O)(=O)O)cc(S(=O)(=O)O)c23)cc1NC(=O)c1cccc(NC(=O)Nc2cccc(C(=O)Nc3cc(C(=O)Nc4ccc(S(=O)(=O)O)c5cc(S(=O)(=O)O)cc(S(=O)(=O)O)c45)ccc3C)c2)c1,SIRT3,"enzyme activity, inhibitor",100 µM,6%
CCCCCC1CC(=O)c2ccccc2O1 (centres unmarked),SIRT3,"enzyme activity, inhibitor, fluorescence",200 µM,0.8%
O=C(c1ccc(Cl)cc1)N(Cc1ccccc1)C1CCCCC1,"Gamma-aminobutyric acid receptor subunit alpha-1 (GABRA1, Homo sapiens, UniProt P14867)",cell-free assay,10 µM,-34.8%
CCOCCOCCOCCNC(=S)NCCCC[C@H](NS(C)(=O)=O)C(=O)N[C@@H](C)C(=O)N[C@@H](CCCNC(=N)N)C(N)=O,SIRT3,"enzyme activity, inhibitor",100 µM,16%
O=C1CC(CCc2c[nH]c3ccccc23)Oc2c(Br)cc(Cl)cc21 (centres unmarked),SIRT3,"enzyme activity, inhibitor, fluorescence",200 µM,20%
CCCCCCCCCCCCNC(=S)NCCCC[C@H](NS(C)(=O)=O)C(=O)N[C@H](C)C(=O)N[C@@H](CCCNC(=N)N)C(=O)O,SIRT3,"enzyme activity, inhibitor",100 µM,34%
C[C@@H]1O[C@@H](OC[C@H]2O[C@@H](Oc3c(-c4ccc(O)cc4)oc4cc(O)cc(O)c4c3=O)[C@H](O[C@@H]3O[C@H](CO)[C@@H](O)[C@H](O)[C@H]3O)[C@@H](O)[C@@H]2O)[C@H](O)[C@H](O)[C@H]1O,"Prostaglandin G/H synthase 1 (PTGS1, Ovis aries, UniProt P05979)","enzyme activity, inhibitor, absorbance",50 µM,72.6%
CCCCCC1CC(=O)c2cc(Cl)ccc2O1 (centres unmarked),SIRT3,"enzyme activity, inhibitor, fluorescence",200 µM,6%
CCN(Cc1ccccc1C(F)(F)F)C(=O)C1CCN(S(=O)(=O)c2ccc3[nH]ncc3c2)CC1,"Androgen receptor (Ar, Rattus norvegicus, UniProt P15207)","ligand displacement, radioligand",10 µM,11%
O=C(O)Cc1ccccc1OP(=O)(O)O,"Signal transducer and activator of transcription 5A, SH2 (Homo sapiens, UniProt P42229)","ligand displacement, FP",100 µM,40%
CN1CCN(CCCOc2ccc(=O)n(-c3ccc(Cl)c(Cl)c3)n2)CC1,"Transient receptor potential cation channel subfamily V member 1 (TRPV1, Homo sapiens, UniProt Q8NER1)",ligand displacement,1 µM,17.1%
O=C(Nc1cccc(C(=O)Nc2ccc3[nH]ncc3c2)c1)Nc1ccccc1F,"BDNF/NT-3 growth factors receptor (NTRK2, Homo sapiens, UniProt Q16620)","enzyme activity, inhibitor, FRET",1 µM,27.8%
CCCCC[C@H]1CC(=O)c2cc(Cl)cc(Br)c2O1,SIRT3,"enzyme activity, inhibitor, fluorescence",200 µM,3.9%
CN1CC(Oc2cnc(C#N)cc2-c2ccn3nc(NC(=O)C4CC4)cc3c2)C1,"Transcription initiation factor TFIID subunit 1-like (TAF1L, Homo sapiens, UniProt Q8IZX4)","enzyme activity, inhibitor",1 µM,-5%
